# Assay: Toxicity liver stage against HepG2, at 10uM
# Type: cell-based
# Parameters: test concentration 10 uM, cell line HepG2-A16-CD81EGFP
# Settings: human, HepG2-A16-CD81EGFP cells; read-out: INHIBITION
# Summary of the method: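 Uninfected HepG2-A16-CD81EGFP cells, 3 × 10^3 per well, 1536-well, plated on prespotted compound at 10 μM final, parasite-free screening media added to match infected plates; puromycin 10 μM positive, DMSO 0.5% negative; run in parallel with 48 h PbLuc assay at 37 °C, 5% CO2; viability by CellTiter-Glo luminescence, normalized to controls.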
row,SMILES,cytotoxicity at 10 µM [%]
1,CC(=O)c1ccc(OCC(=O)NS(=O)(=O)c2ccc(Cl)s2)cc1,1.77
2,Cc1ccc(N2CCCC(N(C)c3nn4cc(C)nc4s3)C2)nn1 (stereo not given),8.45
3,CN1CCN(C(=O)c2n[nH]c3c2CCN(Cc2nccs2)C3)CC1,-143
4,COCc1cc(C[C@@H]2CC[C@H](O)[C@@H](CNCC(C)C)O2)no1,0.847
5,CSCc1ccc(C(=O)N2CCN(CC(C)O)CC2)cc1 (stereo not given),-6.23
6,CN(CC(=O)NCc1ccccn1)C1CCCN(c2cccnn2)C1 (stereo not given),-9.06
7,CNC(=O)Cc1ccc(-n2ccnc2-c2cccc(C(=O)O)c2)cc1,-7.9
8,COc1ccc2oc(C(C)NC(=O)NCC(C)(C)C(N)=O)c(C)c2c1 (stereo not given),-9.51
9,Cc1nc(CCN)cc(N2CCOc3ccc(Cl)cc3C2)n1,-0.29
10,Nc1ncc(-c2ccc(NC(=O)[C@@H]3CCCCN3)cc2)cn1,-4.44
11,CC(C)[C@H](NS(C)(=O)=O)C(=O)NCc1cc(-c2ccco2)n[nH]1,-9.13
12,CC(C)Cc1cn(C2CCN(C(C)CCn3cccn3)CC2)nn1 (stereo not given),-1.8
13,c1cc(CN2C[C@H](OCC3CCOCC3)[C@H]3COC[C@H]32)cs1,9.86
14,CCc1ccc(C(=O)N2CCC(Nc3ccc(C)nn3)CC2)o1,-11
15,CC1=NOC2(CCN(Cc3c[nH]c4ccccc34)CC2)C1,4.54
16,CCOC(=O)[C@]12CCCN(Cc3nccs3)C[C@H]1CN(C(C)C)C2,-8.81
17,COc1ccc2c(c1)CC(NCc1cccc(NC(C)=O)c1)CC2 (stereo not given),-39.2
18,Cc1[nH]c2c(C)ccc(C)c2c1CC(=O)NCC(O)c1cccnc1 (stereo not given),-2.11
19,COC(=O)c1ccc(NC(C)c2ccc3c(c2)CCC(=O)N3)nn1 (stereo not given),2.52
20,CS(=O)(=O)NC1CCCN(C(=O)NCc2ccoc2)C1 (stereo not given),-14.9
21,COC(=O)c1ccc(OCCn2cnc(C#N)n2)cc1,-2.01
22,Cc1cccc(OCCNC(=O)C(C)S(=O)(=O)c2ccccn2)c1 (stereo not given),5.76

row,SMILES,cytotoxicity at 10 µM [%]
1,CC(C)CN1C[C@@H]2CN(S(=O)(=O)c3cccs3)C[C@@H]2C1=O,4.09
2,Cn1c(CN2CCC(O)CC2)nnc1C1CCCN(C(=O)C2CNC2)C1 (stereo not given),3.19
3,Cn1cc(CN2CCn3cc(CNC(=O)c4cccn4C)nc3C2)cn1,1.85
4,CN(C)C(=O)N1CCc2onc(C(=O)Nc3cccnc3)c2C1,4.85
5,COc1ccc(CN(Cc2cncn2C)CC2CCCO2)c(OC)c1 (stereo not given),-4.48
6,O=C(Cc1cccc(F)c1F)NS(=O)(=O)c1ccc(Cl)cn1,0.545
7,N#Cc1ccc(N2CCCC2Cn2cccn2)nc1 (stereo not given),6.55
8,COc1ncc(NCc2ccc(Cl)c(Cl)c2)cc1C(N)=O,32.7
9,CN(CCN1CCCC1)c1nccc(N2CCN[C@H]3CS(=O)(=O)C[C@H]32)n1,-8.93
10,O=C(CC1Cn2ncnc2NC1=O)Nc1cccc(C(F)(F)F)c1 (stereo not given),6.17
11,Cc1ccc(CNC(=O)CN2C=Nc3ccccc3S2(=O)=O)s1,0.347
12,CC(=O)Nc1cc(-c2cccc(F)c2F)n[nH]1,-0.305
13,CN(Cc1nc(-c2cccnc2)no1)C(=O)c1c2c(nn1C)CCCC2,7.54
14,NC(=O)CCSc1ccccc1NCc1ccc(Cl)s1,7.74
15,CC(=O)N[C@H]1CN(CC(=O)NCc2ccccc2C)C[C@@H]1C(C)C,1.69
16,CC[C@@]1(O)CCN(C(=O)c2cccc3cc(C)oc23)C[C@H]1O,4.62
17,Cc1cccc(NC(=O)Cn2nc3ccccn3c2=O)c1C,-13.4
18,COc1ccc2c(ccn2CCN)c1,-0.73
19,O=C1NCCCc2[nH]c(C3CCN(C(=O)C4CC4)CC3)nc21,-3.46
20,O=C(COc1cccc(Br)c1)N1CCN(c2nccs2)CC1,-1.53
21,CCn1c2c(ccc1=O)CC(N)CC2 (stereo not given),-1.72
22,CCCc1ccc(C(=O)N2CCc3c(nc(C)nc3N(C)C)C2)cc1,-1.34

row,SMILES,cytotoxicity at 10 µM [%]
1,CCc1ccccc1CNC(=O)CNC(=O)C(C)(C)C,2.29
2,Cc1ncsc1CCN(C)C(=O)c1ncccc1O,-5.43
3,Cc1cc(=O)[nH]c(-n2nc(-c3cccs3)cc2N)n1,4.57
4,CCN(Cc1ccccn1)C1CCN(c2ccccc2)C1=O (stereo not given),4.34
5,CCn1ccc(-c2cc(NCCCOc3ccccc3C)nc(C)n2)n1,-5.28
6,Cc1noc([C@]23COC[C@H]2CN(S(=O)(=O)N(C)C)C3)n1,10.9
7,CN(CCN1CCCCCC1)C(=O)c1c(O)cccc1O,-7.08
8,Cc1ccc(N2CCO[C@H]3CN(Cc4ccncc4)C[C@H]32)nn1,1.23
9,Cc1ccc(NC(=O)NC(C)c2nc[nH]n2)s1 (stereo not given),-2.18
10,Cc1cc(C(C)NC(=O)c2cnc3onc(C)c3c2)c(C)o1 (stereo not given),6.15
11,Cc1cnn(CC2CCCN2C(=O)CCc2c(C)nn(C)c2C)c1 (stereo not given),0.407
12,CC(C)N(C)Cc1nnc2n1CCCN(S(=O)(=O)C1CC1)C2,-0.48
13,CC(C)c1cc(NC(=O)c2ccc(C(=O)NC(C)(C)C)cc2)[nH]n1,-0.164
14,CN(C)c1ccccc1C(=O)N1C[C@@H](CN2CCC(O)CC2)[C@@H](CO)C1,3.11
15,CSc1nc(C2CC2)nc(C)c1C(=O)NCc1ccco1,5.25
16,Cc1ccc2c(c1)C1(CCN(S(C)(=O)=O)CC1)CN2C(=O)N(C)C,-121
17,CCN1CCOC(CNc2nccc(OC)n2)C1 (stereo not given),-0.572
18,COc1ccc(-c2nc(CN3CC(n4cccn4)C3)no2)cc1,-3.08
19,Cc1cc(C)n(CCC(=O)N2CCCC(n3nc(C)nc3C)C2)n1 (stereo not given),-5.61
20,CC(C)c1cccc(CSc2nnc(Cn3cncn3)o2)n1,13
21,CC(C)c1nn(C)c(N(C)C)c1CNCc1cccc(CN(C)C)c1,-4.22
22,CC(C)n1cc(C(=O)NCCCn2ccnc2)c2n[nH]c(=O)c-2c1,-4.17

row,SMILES,cytotoxicity at 10 µM [%]
1,Cc1ccc(CC(=O)N2CCC(Nc3ccc(C)nn3)CC2)cn1,-4.75
2,CCN1CCN(c2ccc(C(=O)NCCn3ccnc3)cc2F)CC1,10.8
3,COc1ccc(OC)c(CCC(=O)Nc2cc(C)n[nH]2)c1,7.3
4,Cc1cc(Br)oc1C(=O)N1CCC(N(C)C)CC1,-4.71
5,Cc1cnn(CC2CCCN2C(=O)c2cccc(S(C)(=O)=O)c2)c1 (stereo not given),-10.3
6,O=C(Nc1ccccc1)[C@H]1O[C@H](CCN2CCNCC2)CC[C@@H]1O,-7.49
7,Cc1nc(C)n(CC2CN(Cc3noc(C4CC4)n3)CCO2)n1 (stereo not given),-8.15
8,Cc1ccc(C(=O)N2CCC3(CCC(=O)N(C(C)C)C3)CC2)c(O)c1,17.5
9,O=C(c1cccs1)N1CCC(Cn2nc(-c3ccco3)ccc2=O)CC1,-2.21
10,N#Cc1ccc(CCC(=O)N2CCC(CN3CCOCC3)CC2)cc1,-4.97
11,COc1ccc(-c2cnc(CN3CCn4c(C)nnc4C3)o2)cc1,-13.5
12,CC(C)(C)NC(=O)c1ccc(COCC(F)(F)F)o1,-0.585
13,CCC(=O)N1CCN(C(=O)Cn2cccn2)CC1,0.661
14,N#CCCN(Cc1ccco1)C(=O)CCCNC(=O)c1ccccc1,8.15
15,CCn1ccnc1CN1CCCN(C(=O)Cc2ccc(F)cc2)CC1,-15.8
16,COCCOC1CCN(C(=O)NCc2coc3ccccc23)CC1,-8.93
17,COc1ccc(Oc2nccnc2C2CCN(C(C)=O)CC2)cc1,-12.4
18,CN1CCN(C(=O)[C@@H]2CN(C)C[C@]23COc2ccc(F)cc2C3=O)CC1,3.06
19,Cc1ccccc1C(Nc1ncnc2c1CCNC2)c1ccccc1 (stereo not given),7.78
20,O=C(NCC[S+]([O-])Cc1ccccc1)c1ccc2[nH]c(=O)[nH]c2c1 (stereo not given),6.11
21,c1cncc(OCC2CN(Cc3ccsc3)Cc3nccn3C2)c1 (stereo not given),-72.4
22,NC(=O)N1CC[C@H](O)[C@@H]1Cc1ccccc1,3.32

row,SMILES,cytotoxicity at 10 µM [%]
1,CS(=O)(=O)N1CCO[C@@H]2CN(C(=O)N3CCCC3)CC[C@@H]2C1,-101
2,OC1(CNCCSc2ccccn2)CCCNC1 (stereo not given),-6.46
3,CN(Cc1ccccc1)CC1CC2(CO1)CN(Cc1cnn(C)c1)C2 (stereo not given),9.76
4,CCc1[nH]ncc1C(=O)N1CCCN(Cc2cnn(C)c2)CC1,1.71
5,N#CC1CCCN(c2ncnc3c2CCN(Cc2ccccc2)CC3)C1 (stereo not given),-3.64
6,CC(C)n1cc(C(=O)N2CCC(n3cc(C(C)(C)C)nn3)CC2)cn1,1.19
7,Cc1oc(NC(=O)C(C)N2CCN(C(C)(C)CO)CC2)c(C#N)c1C (stereo not given),-3.62
8,Cc1nc(C)n(CC2CN(c3ncccn3)Cc3nccn3C2)n1 (stereo not given),-8.5
9,Cc1nc2c(NCC(C)N(C)c3ccccc3)ncnc2o1 (stereo not given),4.73
10,O=C(NCCn1ccc(-c2ccncc2)n1)C1CC1,-2.08
11,CCn1ccnc1CN1CCCN(C(=O)c2csc(C)n2)CC1,-2.84
12,Cc1ccn(-c2ccccc2NCc2cccnc2)n1,0.508
13,Cn1ncnc1CCNC(=O)c1cc(Cl)c(Cl)n1C,-5.12
14,COCc1nc(CN2CC(=O)N(C)c3ccccc3C2=O)no1,-6.03
15,CN(C)c1ccc(CCCNC(=O)NCC(O)c2cccs2)cc1 (stereo not given),-2.59
16,O=C1CCCN1Cc1nnc2n1CCCN(Cc1ccco1)C2,3.24
17,CN1CCN(c2ccc3ccc(C(=O)N4CCCO4)cn23)CC1,13.4
18,CNC(=O)NC(=O)CCSCc1cc(F)cc2cccnc12,-5.31
19,c1ccc(CN2CCCn3nnc(CNc4ncccn4)c3C2)nc1,-3.29
20,Cc1noc(C)c1C(=O)N1C[C@H]2CCC[C@@]2(COc2ccccn2)C1,-5.53
21,Cc1noc(C2CCN(CC(=O)N3CCNC(=O)C3)CC2)n1,2.41
22,COCCN1CCO[C@@H]2CN(Cc3sccc3C)C[C@@H]2C1,-1.34

# Source: ChEMBL document CHEMBL4513216, “Probing the Open Global Health Chemical Diversity Library for Multistage-Active Starting Points for Next-Generation Antimalarials” (ACS Infect Dis, 2020)
